Reference: ChEMBL document CHEMBL1134581, “Synthesis and in vitro antitumor activity of oligonucleotide-tethered and related platinum complexes” (J Med Chem, 2001)

Assays:
Format in all cases: functional, cell-based, Homo sapiens
A2780 = assay: Growth and colony formation inhibition of A2780 ovarian cancer cell lines
Procedure, shortened: (§1)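 Colony formation assay in A2780 (wt p53) and SW626 (mutant p53) monolayers, RPMI 1640 with 10% FBS and 2 mM L-glutamine, 37 °C, 5% CO2. 300–500 cells/well, attached 1 day, then serially diluted drug. Exposure 7 days for A2780, 10 days for SW626. Colonies fixed and stained with 0.1% crystal violet in methanol, then counted. IC50 extrapolated. Mean ± SD of three experiments.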

SK-OV-3 = assay: Growth and colony formation inhibition of SKOV-3 ovarian cancer cell lines
Procedure, shortened: (§2)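 Colony formation in PA-1 (wt p53, 7 days of drug) and SKOV-3 (p53-null, 10 days of drug). Both in RPMI 1640 with 10% FBS and 2 mM L-glutamine, 300–500 cells/well, attached 1 day. Colonies stained with 0.1% crystal violet in methanol and counted. IC50 extrapolated; three experiments. Also an MTT assay: PA-1 1000 cells/well, 1 day attachment, 5 days of drug; SKOV-3 600 cells/well, 2 days attachment, 7 days of drug. MTT 5 h, DMSO, read at 570/630 nm; four experiments.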

[1] = Growth and colony formation inhibition of SW626 ovarian cancer cell lines; procedure, shortened: as §1
[2] = Growth and colony formation inhibition of PA-1 ovarian cancer cell lines; procedure, shortened: as §2
[3] = Growth and colony formation inhibition of VM-1 leukemia cancer cell lines
Procedure, shortened: (§3)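 CEM and teniposide-resistant CEM/VM-1 leukemia cells in suspension, MEM with 10% FBS and 2 mM L-glutamine, 37 °C, 5% CO2. Exponentially growing cells seeded in triplicate at 3 × 10^5 cells/mL. Drugs dissolved in DMSO or PBS, serially diluted, 48 h exposure. Growth inhibition by Coulter counting. IC50 extrapolated from the concentration–% inhibition plot. Mean ± SD of three experiments.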

CCRF-CEM = assay: Growth and colony formation inhibition of CEM leukemia cancer cell lines; procedure, shortened: as §3

| IC50 (A2780) [µM] | IC50 (SK-OV-3) [µM] | IC50 (CCRF-CEM) [µM] | Substance | IC50 [1] [µM] | IC50 [2] [µM] | IC50 [3] [µM] |
| --- | --- | --- | --- | --- | --- | --- |
| 125 | > 200 | – | 3-(7a-Chloro-7-diisopropylamino-hexahydro-6-oxa-1,3a-diaza-platinum-7lambda*5*-phospha-inden-7-yloxy)-propionitrile | > 200 | 165 | – |
| – | 13 | – | Amminedichloro(2-hydroxyethylamine)platinum (II) | – | 0.7 | – |
| – | 6 | – | Amminedichloro(4-hydroxybutylamine)platinum (II) | – | 0.4 | – |
| – | 9 | – | Amminetetrachloro(4-hydroxybutylamine)platinum(IV) | – | 0.2 | – |
| – | 10 | – | Amminetetrachloro(4-hydroxyethylamine)platinum(IV) | – | 0.9 | – |
| – | 28.5 | – | CARBOPLATIN | – | 2.4 | – |
| 0.6 | 0.5 | < 1 | CISPLATIN | 0.5 | 0.3 | < 1 |
| – | 30 | – | DICHLORO(AMMINO ETHYLAMMINO ETHANOL) PLATINUM(II) [listing 1 of 2 here] | – | 2.9 | – |
| – | 26 | – | DICHLORO(AMMINO ETHYLAMMINO ETHANOL) PLATINUM(II) [listing 2 of 2 here] | – | 1.7 | – |
| 2.8 | 24 | 7 | Dichloro diacetyl oxy-(amino ethylamino ethanol) platinum | 28 | 1.5 | 7 |
| – | 20 | – | Dichlorodi(3-hydroxypropylamine)platinum (II) | – | 1.2 | – |
| – | 23 | – | Dichlorodi(4-hydroxybutylamine)platinum (II) | – | 1.5 | – |
| 1.6 | 10 | 8 | Tetrachlorodi(3-hydroxypropylamine)platinum(IV) | 3 | 0.6 | 5 |
| 2.2 | 4 | 10 | Tetrachlorodi(4-hydroxybutylamine)platinum(IV) | 7 | 1 | 10 |

| Substance | IC50 (A2780) [µM] | IC50 (SK-OV-3) [µM] | IC50 (CCRF-CEM) [µM] | IC50 [1] [µM] | IC50 [2] [µM] | IC50 [3] [µM] |
| --- | --- | --- | --- | --- | --- | --- |
| Dichlorodiacetyl oxy-(ammino acetoxy butylammino ethanol) platinum (II) | – | 22 | – | – | 0.8 | – |
| Dichlorodiacetyl oxy-(ammino acetoxy ethylammino ethanol) platinum (II) | – | 10 | – | – | 2.8 | – |
